Measurements published in ChEMBL document CHEMBL1671644, “Inhibition of human immunodeficiency virus type 1 infection by the candidate microbicide dapivirine, a nonnucleoside reverse transcriptase inhibitor” (Antimicrob Agents Chemother, 2009).
Active and inactive are the calls of the source. The rule behind the calls is not given here.

How the values were obtained:
[1] = tested on: Human immunodeficiency virus 1; test: Antiviral activity against HIV-1 subtype B V022814 infected in human MT4 cells assessed as inhibition of viral replication relative to HIV-1 3B; format: functional
Procedure, shortened: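 MT-4 cells (3 x 10^4/well) infected with site-directed mutants or recombinant clinical isolates (200 TCID50/well) with drug, cultured 3 to 5 days. Viability read by MTT colorimetric antivirogram assay. IC50 by nonlinear regression; fold change = IC50 for the test isolate / IC50 for wild-type HIV-1 IIIB tested in parallel (mean or median).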

[2] = tested on: Human immunodeficiency virus 1; test: Antiviral activity against HIV-1 Bal infected in human cervical tissue explants assessed as inhibition of dissemination of virus via migratory cells after 2 hrs in presence of 12.5% cervical mucus; format: functional, organism-based
Procedure, shortened: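 Cervical explants were exposed to HIV-1BaL plus drug for 2 h in cervical mucus simulant or whole semen (final 12.5%), then washed. Migratory cells were cocultured with PM-1 indicator cells and infection read as p24 in coculture supernatant.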

[3] = tested on: Human immunodeficiency virus 1; test: Antiviral activity against HIV-1 subtype CRF01_AE V029521 infected in human MT4 cells assessed as inhibition of viral replication relative to HIV-1 3B; format: functional
Procedure, shortened: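 Recombinant clinical HIV-1 isolates (200 TCID50/well) were tested in MT-4 cells (3 x 10^4/well) over 3–5 days, with an MTT viability read-out. IC50 was fitted by nonlinear regression. Fold change is the isolate IC50 divided by the HIV-1IIIB IC50, tested in parallel.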

[4] = tested on: Human immunodeficiency virus 1; test: Antiviral activity against HIV-1 Bal infected in human PM1 cells assessed as inhibition of transmission of virus to premissive T cells at 100 nM
[5] = Toxicity against human Ectocervical tissue explants at 0.0001 to 100 uM after 24 hrs by MTT assay
Procedure, shortened: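 Uninfected ectocervical explants were exposed to drug for 2 or 24 h. Viability was measured by MTT reduction per milligram of tissue relative to unexposed explants, either immediately or after overnight culture. Three or four donors, triplicate.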

[6] = Cytotoxicity against human TZM-bl cells after 24 hrs by MTT assay; format: cell-based
Procedure, shortened: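 Uninfected PM-1 or TZM-bl cells were exposed to drug and viability measured by MTT dye reduction as a percentage of untreated controls. CC50 was derived by nonlinear regression.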

Question: Which results are given for `Cc1cc(C)c(Nc2ccnc(Nc3ccc(C#N)cc3)n2)c(C)c1` [DAPIVIRINE]?
Answer: Ratio IC50 [1]: 0.8; inhibition [2]: Active; Ratio IC50 [3]: 3.5; inhibition [4]: Active; Activity [5]: Non-toxic; CC50 at 24 h [6]: 20.4 µM
